In ChEMBL document CHEMBL1177870, “Multiple toxin production in the cyanobacterium microcystis: isolation of the toxic protease inhibitor cyanopeptolin 1020” (J Nat Prod, 2010):
Calls of active or inactive are those of the source. No cut-off for these calls is given here.

Key:
[1] = Inhibition of bovine trypsin; parameters: species or system Bos taurus
How it was run: (§1)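 Fluorogenic kinetic assay. Protease and inhibitor preincubated at RT for 30 min before substrate was added. Read at ex 355/em 480 nm every 30 s for 1 h. Initial rates were taken by linear regression, and fractional activity was the inhibited rate over the uninhibited blank rate.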

[2] = biological target: T1, Urokinase-type plasminogen activator (Homo sapiens, UniProt P00749); test: Inhibition of human LMW urokinase; how it was run: as §1
Prothrombin [3] = biological target: T2, Prothrombin (Homo sapiens, UniProt P00734); test: Inhibition of thrombin; how it was run: as §1
[4] = biological target: T3, Tissue-type plasminogen activator (Homo sapiens, UniProt P00750); test: Inhibition of human tissue plasminogen activator at < 2.5 uM; how it was run: as §1
Target sequence in this assay (P00750 36-562 limits assumed): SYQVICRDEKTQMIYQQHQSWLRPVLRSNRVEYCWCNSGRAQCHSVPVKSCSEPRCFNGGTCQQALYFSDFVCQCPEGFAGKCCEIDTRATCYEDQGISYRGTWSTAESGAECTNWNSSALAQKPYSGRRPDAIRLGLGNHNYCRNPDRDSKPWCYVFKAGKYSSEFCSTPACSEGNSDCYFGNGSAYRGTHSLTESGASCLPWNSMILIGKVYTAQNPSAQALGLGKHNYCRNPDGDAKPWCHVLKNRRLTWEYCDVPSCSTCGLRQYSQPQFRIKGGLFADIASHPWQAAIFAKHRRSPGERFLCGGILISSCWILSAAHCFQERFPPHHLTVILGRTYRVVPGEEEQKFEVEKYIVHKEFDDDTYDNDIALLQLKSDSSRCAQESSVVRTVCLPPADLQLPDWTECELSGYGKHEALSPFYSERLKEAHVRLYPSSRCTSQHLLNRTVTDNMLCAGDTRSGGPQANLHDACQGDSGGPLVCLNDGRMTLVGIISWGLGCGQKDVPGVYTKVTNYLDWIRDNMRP

[5] = biological target: T1, Urokinase-type plasminogen activator; test: Inhibition of human LMW urokinase at < 2.5 uM; how it was run: as §1
Plasminogen = Plasminogen (Homo sapiens, UniProt P00747); test: Inhibition of plasmin; how it was run: as §1
Chain of Plasminogen (P00747 97-580 limits assumed): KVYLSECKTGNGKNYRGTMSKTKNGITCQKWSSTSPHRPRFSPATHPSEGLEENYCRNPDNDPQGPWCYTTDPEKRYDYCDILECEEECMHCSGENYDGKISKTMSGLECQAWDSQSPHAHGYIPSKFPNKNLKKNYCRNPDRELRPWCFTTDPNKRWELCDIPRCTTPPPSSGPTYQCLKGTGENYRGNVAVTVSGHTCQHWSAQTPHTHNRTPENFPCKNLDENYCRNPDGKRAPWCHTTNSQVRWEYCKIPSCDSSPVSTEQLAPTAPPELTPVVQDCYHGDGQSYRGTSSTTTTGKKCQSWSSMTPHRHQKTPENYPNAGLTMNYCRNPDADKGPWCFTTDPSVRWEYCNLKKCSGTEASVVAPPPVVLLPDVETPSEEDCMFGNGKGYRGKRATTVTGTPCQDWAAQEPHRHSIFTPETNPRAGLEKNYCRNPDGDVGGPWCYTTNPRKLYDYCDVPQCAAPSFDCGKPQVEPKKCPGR
Chain of Plasminogen (P00747 581-810 limits assumed): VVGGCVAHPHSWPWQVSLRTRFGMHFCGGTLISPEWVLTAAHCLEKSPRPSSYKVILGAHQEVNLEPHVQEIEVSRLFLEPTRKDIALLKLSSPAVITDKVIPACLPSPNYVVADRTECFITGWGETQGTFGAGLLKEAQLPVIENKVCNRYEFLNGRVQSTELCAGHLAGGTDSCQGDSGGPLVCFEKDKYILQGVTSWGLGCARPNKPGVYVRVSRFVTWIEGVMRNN

[6] = Toxicity in Thamnocephalus platyurus after 24 hrs by acute toxicity assay; format: organism-based; details: in vivo
How it was run: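 Thamnocephalus platyurus instar II–III larvae hatched from cysts were exposed in multiwell plates for 24 h to six concentrations from 0.1 to 100 µM of highly purified compound, with 20–30 animals per concentration. LC50 was obtained by nonlinear regression.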

[7] = Inhibition of trypsin; how it was run: as §1
Prothrombin [8] = biological target: T2, Prothrombin; test: Inhibition of thrombin at < 2.5 uM; how it was run: as §1
Coagulation factor XI = Coagulation factor XI (Homo sapiens, UniProt P03951); test: Inhibition of factor 11a; how it was run: as §1
Chain of Coagulation factor XI (P03951 19-387 limits assumed): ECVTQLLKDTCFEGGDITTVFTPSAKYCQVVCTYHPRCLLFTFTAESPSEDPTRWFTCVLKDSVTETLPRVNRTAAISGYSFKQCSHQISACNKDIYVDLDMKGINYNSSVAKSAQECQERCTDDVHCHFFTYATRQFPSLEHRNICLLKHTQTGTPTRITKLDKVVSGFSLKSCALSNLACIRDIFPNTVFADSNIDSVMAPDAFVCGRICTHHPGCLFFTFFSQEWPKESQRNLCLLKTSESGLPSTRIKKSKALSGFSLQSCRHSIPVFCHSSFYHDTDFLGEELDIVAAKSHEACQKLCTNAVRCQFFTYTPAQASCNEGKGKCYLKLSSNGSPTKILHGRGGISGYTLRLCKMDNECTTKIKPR
Chain of Coagulation factor XI (P03951 388-625 limits assumed): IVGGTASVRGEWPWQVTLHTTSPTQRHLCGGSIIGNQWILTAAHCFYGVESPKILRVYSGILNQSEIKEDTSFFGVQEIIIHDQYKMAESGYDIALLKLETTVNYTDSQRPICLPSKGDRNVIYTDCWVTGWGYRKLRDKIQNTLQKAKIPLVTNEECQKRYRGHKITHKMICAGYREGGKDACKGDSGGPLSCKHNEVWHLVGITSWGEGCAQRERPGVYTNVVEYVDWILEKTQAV

[9] = biological target: T3, Tissue-type plasminogen activator; test: Inhibition of human tissue plasminogen activator; how it was run: as §1
Target sequence in this assay (P00750 whole entry): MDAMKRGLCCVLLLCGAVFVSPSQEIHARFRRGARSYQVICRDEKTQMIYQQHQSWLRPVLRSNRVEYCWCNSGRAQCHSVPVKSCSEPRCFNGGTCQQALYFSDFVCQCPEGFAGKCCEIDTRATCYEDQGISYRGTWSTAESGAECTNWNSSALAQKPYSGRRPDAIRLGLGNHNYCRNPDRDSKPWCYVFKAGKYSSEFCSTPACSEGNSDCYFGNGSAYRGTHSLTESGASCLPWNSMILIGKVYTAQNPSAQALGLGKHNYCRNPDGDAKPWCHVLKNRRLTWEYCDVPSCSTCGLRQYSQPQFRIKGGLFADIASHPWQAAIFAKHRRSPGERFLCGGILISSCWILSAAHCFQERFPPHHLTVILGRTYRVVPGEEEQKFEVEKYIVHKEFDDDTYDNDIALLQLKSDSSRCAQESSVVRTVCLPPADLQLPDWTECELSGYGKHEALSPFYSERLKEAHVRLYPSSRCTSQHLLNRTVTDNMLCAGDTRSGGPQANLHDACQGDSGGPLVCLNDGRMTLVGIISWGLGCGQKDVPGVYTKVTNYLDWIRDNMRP

[10] = Inhibition of human kallikrein; how it was run: as §1
[11] = Inhibition of chymotrypsin; how it was run: as §1

SMILES	IC50 [1] [nM]	IC50 [2] [nM]	IC50 (Prothrombin [3]) [nM]	inhibition [4]	inhibition [5]	IC50 (Plasminogen) [nM]	LC50 at 24 h [6] [nM]	IC50 [7] [nM]	inhibition (Prothrombin [8])	IC50 (Coagulation factor XI) [nM]	IC50 [9] [nM]	IC50 [10] [nM]	IC50 [11] [nM]
CC(C)C[C@@H](NC(=O)[C@H](O)COS(=O)(=O)O)C(=O)N[C@@H]1C(=O)N[C@@H](CCCNC(=N)N)C(=O)N[C@H]2CC[C@@H](O)N(C2=O)[C@@H](CC(C)C)C(=O)N(C)[C@@H](Cc2ccc(O)cc2)C(=O)N[C@@H](C(C)C)C(=O)O[C@@H]1C	10	–	–	–	–	–	–	–	–	–	–	–	–
CCCCCC(=O)N[C@@H](CCC(=O)O)C(=O)N[C@@H]1C(=O)N[C@@H](CCCNC(=N)N)C(=O)N[C@H]2CC[C@@H](O)N(C2=O)[C@@H](Cc2ccccc2)C(=O)N(C)[C@@H](Cc2ccc(O)cc2)C(=O)N[C@@H](C(C)C)C(=O)O[C@@H]1C [CYANOPEPTOLIN 1020]	–	> 605000	> 2500	inactive	inactive	490	8800	0.67	inactive	3.9	> 2500	4.5	1800
